From ChEMBL document CHEMBL1143334, “Peri-substituted hexahydro-indolones as novel, potent and selective human EP3 receptor antagonists” (Bioorg Med Chem Lett, 2009) come the findings set out here.

Broadly, the IC50 is the point on the concentration scale where inhibition reaches its midpoint. A word on the solubility: it is the dissolved amount per volume that the medium holds.

The target in data set [1] is T1, Prostaglandin E2 receptor EP1 subtype (Homo sapiens, UniProt P34995).
T1 sequence (P34995 whole entry): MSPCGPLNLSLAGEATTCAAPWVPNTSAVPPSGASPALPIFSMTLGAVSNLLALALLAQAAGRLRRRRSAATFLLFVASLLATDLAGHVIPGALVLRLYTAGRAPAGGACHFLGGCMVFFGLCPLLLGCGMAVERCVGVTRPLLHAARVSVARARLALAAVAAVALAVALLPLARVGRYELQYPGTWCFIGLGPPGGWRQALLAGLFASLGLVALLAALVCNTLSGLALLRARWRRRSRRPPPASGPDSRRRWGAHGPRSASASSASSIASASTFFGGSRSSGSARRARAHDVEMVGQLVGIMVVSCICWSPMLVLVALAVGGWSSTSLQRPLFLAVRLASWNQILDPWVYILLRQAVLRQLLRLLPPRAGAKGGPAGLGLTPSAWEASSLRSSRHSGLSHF
Put plainly: Binding affinity to human EP1 receptor by radioligand binding assay.

Data set [2] addresses Prostaglandin F2-alpha receptor (Homo sapiens, UniProt P43088). Description: Binding affinity to human FP receptor by radioligand binding assay.
In data set [3] the target is T2, Prostaglandin E2 receptor EP4 subtype (Homo sapiens, UniProt P35408). Put plainly: Binding affinity to human EP4 receptor by radioligand binding assay.
T2 sequence (P35408 whole entry): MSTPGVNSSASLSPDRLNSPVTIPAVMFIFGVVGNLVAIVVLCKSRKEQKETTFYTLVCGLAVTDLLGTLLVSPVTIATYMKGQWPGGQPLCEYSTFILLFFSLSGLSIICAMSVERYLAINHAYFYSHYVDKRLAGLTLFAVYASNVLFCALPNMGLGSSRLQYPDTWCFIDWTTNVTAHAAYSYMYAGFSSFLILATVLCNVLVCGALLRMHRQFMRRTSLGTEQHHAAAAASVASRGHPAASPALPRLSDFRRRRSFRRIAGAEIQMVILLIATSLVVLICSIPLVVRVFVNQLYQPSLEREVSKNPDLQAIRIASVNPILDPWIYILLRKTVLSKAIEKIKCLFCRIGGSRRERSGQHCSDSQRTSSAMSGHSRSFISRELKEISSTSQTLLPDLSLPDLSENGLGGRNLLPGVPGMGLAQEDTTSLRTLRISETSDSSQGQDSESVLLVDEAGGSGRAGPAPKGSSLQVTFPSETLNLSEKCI
The species named for data set [4] is Homo sapiens. Description: Selectivity of human EP1 receptor over human EP3 receptor.
In data set [5] the target is T3, Prostaglandin E2 receptor EP2 subtype (Homo sapiens, UniProt P43116). Put plainly: Binding affinity to human EP2 receptor at 20 uM by radioligand binding assay.
T3 sequence (P43116 whole entry): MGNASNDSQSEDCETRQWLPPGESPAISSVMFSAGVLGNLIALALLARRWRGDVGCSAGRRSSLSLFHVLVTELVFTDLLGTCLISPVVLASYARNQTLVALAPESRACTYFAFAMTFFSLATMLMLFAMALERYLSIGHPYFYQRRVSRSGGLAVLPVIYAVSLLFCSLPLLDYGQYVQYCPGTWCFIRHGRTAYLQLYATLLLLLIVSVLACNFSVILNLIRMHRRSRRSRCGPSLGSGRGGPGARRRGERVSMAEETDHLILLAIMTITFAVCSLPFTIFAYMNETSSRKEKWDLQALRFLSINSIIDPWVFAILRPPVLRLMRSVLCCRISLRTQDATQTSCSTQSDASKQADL
For data set [6], the species on record is Homo sapiens. Description: Selectivity of human FP receptor over human EP3 receptor.
Data set [7] is filed under the species Homo sapiens. Description: Selectivity of human EP4 receptor over human EP3 receptor.
The species entered for data set [8] is Homo sapiens. Put plainly: Selectivity of human EP2 receptor over human EP3 receptor.
The target in data set [9] is T4, Prostaglandin E2 receptor EP3 subtype (Homo sapiens, UniProt P43115).
T4 sequence (P43115 whole entry): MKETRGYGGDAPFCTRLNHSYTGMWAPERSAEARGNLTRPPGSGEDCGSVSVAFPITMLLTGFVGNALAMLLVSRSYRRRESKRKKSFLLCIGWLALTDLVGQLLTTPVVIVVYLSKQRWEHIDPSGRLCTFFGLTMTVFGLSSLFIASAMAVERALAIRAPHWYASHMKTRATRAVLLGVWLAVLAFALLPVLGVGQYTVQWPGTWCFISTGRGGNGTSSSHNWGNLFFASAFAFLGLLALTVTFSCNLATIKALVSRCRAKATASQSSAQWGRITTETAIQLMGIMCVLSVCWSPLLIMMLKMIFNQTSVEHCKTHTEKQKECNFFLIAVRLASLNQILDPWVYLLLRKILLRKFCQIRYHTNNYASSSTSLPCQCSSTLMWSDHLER
Description: Displacement of [3H]PGE2 from human EP3 receptor. The method, boiled down:
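Displacement of [3H]-PGE2 from human EP3 receptor membrane preparations was run in buffer. IC50 values come from at least three experiments each.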

Data set [10] is described as follows: Metabolic stability in human liver microsomes after 30 mins. It is filed as ADME, Microsome. To be noted: read-out: Stability. In short, it runs like this:
(§1)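 Compound was incubated 30 min with liver microsomes from each species. Percent parent remaining was measured by LC/MS/MS.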

Data set [11] is described as follows: Metabolic stability in rat liver microsomes after 30 mins. The note with it: read-out: Stability. It counts as ADME, Microsome. In short, it runs like this: as §1
Data set [12] addresses T5, Prostaglandin E2 receptor EP3 subtype (Homo sapiens) (UniProt P43115).
T5 sequence (whole entry): T4 sequence (P43115 whole entry)
Description: Ratio of IC50 for human EP3 receptor in presence of 10% human serum to IC50 for human EP3 receptor in buffer. In short, it runs like this:
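Displacement of [3H]-PGE2 from human EP3 membrane preparations was run both with 10% human serum and in buffer alone. Fold-shift is IC50 with serum divided by IC50 in buffer.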

Data set [13] has as its target T6, Prostaglandin E2 receptor EP1 subtype (Homo sapiens) (UniProt P34995).
T6 sequence (whole entry): T1 sequence (P34995 whole entry)
Put plainly: Binding affinity to human EP1 receptor at 20 uM by radioligand binding assay.

The target of data set [14] is T3, Prostaglandin E2 receptor EP2 subtype. Put plainly: Binding affinity to human EP2 receptor by radioligand binding assay.
Data set [15] in a line: Aqueous solubility in 50 mM PSB buffer at pH 7.4 by HPLC analysis. It counts as physicochemical. The method, boiled down: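 Samples were stirred overnight in 50 mM PSB buffer, pH 7.4, then filtered. Concentration was measured by HPLC against a 5-point standard curve, giving thermodynamic solubility.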
Data set [16] is described as follows: Metabolic stability in dog liver microsomes after 30 mins. The note with it: read-out: Stability. It counts as ADME, Canis lupus familiaris, Microsome. In short, it runs like this:
as §1
Background: Microsomes from liver hold many membrane-bound enzymes, among them those of drug oxidation.

Data set [17] in a line: Metabolic stability in monkey liver microsomes after 30 mins. It counts as ADME, Macaca mulatta, Microsome. To be noted: rhesus monkey, read-out: Stability. In short, it runs like this:
as §1

Data set [18] addresses T4, Prostaglandin E2 receptor EP3 subtype. Description: Antagonist activity at human EP3 receptor expressed in CHO-K1 cells assessed as reversal of inhibition of forskolin-induced cAMP production. It is filed as functional, cell-based. In short, it runs like this: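 CHO-K1 cells stably expressing human EP3 were exposed to increasing test compound concentrations for 10 min at 37 °C, with 5 μM forskolin plus 5 nM PGE2 present. Read-out was the block of PGE2's inhibition of the forskolin-induced cAMP rise, giving IC50.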

Data set [19] deals with T2, Prostaglandin E2 receptor EP4 subtype. Put plainly: Binding affinity to human EP4 receptor at 20 uM by radioligand binding assay.

The structures appear in SMILES notation. Calls of active or inactive are those of the source. No cut-off for these calls is given here.

Sequence of Prostaglandin F2-alpha receptor (P43088 whole entry): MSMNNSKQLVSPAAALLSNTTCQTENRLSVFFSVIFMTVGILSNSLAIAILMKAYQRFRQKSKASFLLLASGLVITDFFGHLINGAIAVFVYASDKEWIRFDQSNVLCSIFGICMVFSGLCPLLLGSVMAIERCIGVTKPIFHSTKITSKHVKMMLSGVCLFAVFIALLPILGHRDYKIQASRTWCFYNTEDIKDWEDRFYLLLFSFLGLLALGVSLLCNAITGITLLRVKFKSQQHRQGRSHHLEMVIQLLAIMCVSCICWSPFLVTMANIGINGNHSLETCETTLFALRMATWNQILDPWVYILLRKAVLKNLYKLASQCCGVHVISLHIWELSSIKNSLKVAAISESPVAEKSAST

With `CC12CCCC(/C=C/C(=O)NS(=O)(=O)c3cc(F)c(F)cc3F)=C1N(Cc1ccc(Cl)cc1Cl)C(=O)C2` (centres undefined), the IC50 in data set [1] was found to be 11.6 µM; in data set [2] it was 7.6 µM; in data set [3], 20.8 µM; in data set [9], 0.0037 µM. For the same molecule, the Selectivity ratio in the data set listed under Homo sapiens [4], in the data set listed under Homo sapiens [6], in the data set listed under Homo sapiens [7] and in the data set filed under Homo sapiens [8] was more than 1000 each time. In addition, the outcome in [5] was inactive. For the same molecule, the remaining at 0.5 h in [10] was found to be 62%; in [11], 37%. Moreover, in data set [12], the fold change (FC) was 7.

For `CC12CCCC(/C=C/C(=O)NS(=O)(=O)c3ccc(F)c(F)c3)=C1N(Cc1ccc(F)c(F)c1)C(=O)C2` (centres undefined), the IC50 in data set [2] stood at 16.4 µM; in data set [3] it was 7.7 µM; in data set [9], 0.0094 µM; in [14] it was 2.3 µM. Moreover, the Selectivity ratio in the data set listed under Homo sapiens [4], in the data set listed under Homo sapiens [6], in the data set filed under Homo sapiens [7] and in the data set filed under Homo sapiens [8] was more than 1000 throughout. Besides, the outcome in data set [13] was inactive. Also, the figures for the remaining at 0.5 h in [10] and in [11] were 79% and 82%, respectively. In addition, in [12], the fold change (FC) came out at 3.2.

Turning to `COc1cccc(CN2C(=O)CC3(C)CCCC(/C=C/C(=O)NS(=O)(=O)c4ccc(F)c(F)c4)=C23)c1` (centres undefined), the IC50 in data set [1] is 1.4 µM; in data set [2], 6.4 µM; in data set [3], 7.5 µM; in [9], 0.0129 µM. Further, the Selectivity ratio in the data set filed under Homo sapiens [4], in the data set filed under Homo sapiens [6], in the data set listed under Homo sapiens [7] and in the data set filed under Homo sapiens [8] was more than 1000 in each case. Also, in data set [5], the outcome was inactive. Moreover, the remaining at 0.5 h came out at 76% in data set [10] and 42% in data set [11]. In data set [12], the fold change (FC) came out at 4.2.

`CC12CCCC(/C=C/C(=O)NS(=O)(=O)c3cc(F)c(F)cc3F)=C1N(Cc1ccc(F)c(F)c1)C(=O)C2` (centres undefined): the solubility in data set [15] was more than 3 mg/mL. In addition, the IC50 in [2] is 3.8 µM; in [3], 6.2 µM; in data set [9] it was 0.0077 µM; in [14], 13.9 µM; in data set [18], 0.0035 µM. The remaining at 0.5 h was found to be 87% in data set [16], 54% in data set [17], 75% in data set [10] and 89% in data set [11]. The Selectivity ratio in the data set filed under Homo sapiens [4], in the data set listed under Homo sapiens [6], in the data set listed under Homo sapiens [7] and in the data set listed under Homo sapiens [8] was more than 1000 each time. The outcome in data set [13] was inactive. Besides, the fold change (FC) in data set [12] worked out at 9.3.

Take `CC12CCCC(/C=C/C(=O)NS(=O)(=O)c3cc(Cl)c(Cl)s3)=C1N(Cc1ccc3ccccc3c1)C(=O)C2` (centres undefined): the figures for the IC50 in [1], in data set [2] and in data set [9] were 6.9 µM, 10.2 µM and 0.0068 µM, respectively. Also, the outcome in data set [19] and in data set [5] was inactive. Further, the Selectivity ratio in the data set filed under Homo sapiens [4], in the data set filed under Homo sapiens [6], in the data set listed under Homo sapiens [7] and in the data set filed under Homo sapiens [8] was more than 1000 in each case. The values for the remaining at 0.5 h in [10] and in data set [11] were 64% and 54%, respectively. Moreover, in [12], the fold change (FC) stood at 7.4.
